Calls of active or inactive are those of the source. The calls are words filed in the database; no cut-off is given here.
What was measured:
Assay type in all cases: cell-based
A549 = experiment: Antiproliferative activity against human A549 cells after 72 hrs by SRB assay; conditions: for Activity: human, a549, 72 h; for IC50: Homo sapiens, A549, 72 h
Outline: (§1)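 SRB assay. Cells at 3–5 × 10^3/well were exposed to a range of sample concentrations for 72 h. They were fixed in 50% TCA for 30 min, stained with 0.04% SRB for 30 min, and the dye was dissolved in 10 mM Tris base. Absorbance read at 515 nm. Medium was RPMI 1640 with 10% FBS at 37 °C, 5% CO2. KBvin cells were kept in 100 nM vincristine.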

DU-145 = experiment: Antiproliferative activity against human DU145 cells after 72 hrs by SRB assay; conditions: for Activity: human, du-145, 72 h; for IC50: Homo sapiens, DU-145, 72 h; outline: as §1
KB = experiment: Antiproliferative activity against human KB cells after 72 hrs by SRB assay; conditions: for Activity: human, kb; for IC50: Homo sapiens, KB; outline: as §1
[1] = Antiproliferative activity against human multidrug-resistant KBVIN cells after 72 hrs by SRB assay; conditions: for Activity: human, kbvin; for IC50: Homo sapiens, KBVIN; outline: as §1
KBVIN [2] = experiment: Inhibition of P-gp-mediated multidrug-resistance in human KBVIN cells assessed as […] of paclitaxel-induced cell survival rate at 10 uM after 72 hrs by SRB assay
NIH3T3 [3] = experiment: Inhibition of human P-gp-mediated multidrug-resistance in mouse NIH3T3 MDR cells assessed as potentiation of in paclitaxel-induced cytotoxic activity at 10 uM after 72 hrs by SRB assay; conditions: human P-gp expressed in mouse cells
KBVIN [4] = experiment: Inhibition of P-gp-mediated multidrug-resistance in human KBVIN cells assessed as fold decrease in paclitaxel IC50 for cytotoxic activity at 10 uM after 72 hrs by SRB assay relative to control
Outline: (§2)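 KBvin cells were exposed to graded concentrations of anticancer drug (doxorubicin, paclitaxel or vincristine), alone or with 10 μM test compound, for 72 h. Growth was read by SRB assay. IC50 was found by log-linear interpolation. Reversal fold = IC50 (drug alone) / IC50 (drug + compound). Verapamil was the positive control. Each experiment was run at least three times.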

NIH3T3 [5] = experiment: Inhibition of human P-gp-mediated multidrug-resistance in mouse NIH3T3 MDR cells assessed as potentiation of in vincristine-induced cytotoxic activity at 10 uM after 72 hrs by SRB assay; conditions: Mus musculus cells expressing human P-gp
KBVIN [6] = experiment: Inhibition of P-gp-mediated multidrug-resistance in human KBVIN cells assessed as fold decrease in vincristine IC50 for cytotoxic activity at 10 uM after 72 hrs by SRB assay relative to control; outline: as §2
KBVIN [7] = experiment: Inhibition of P-gp-mediated multidrug-resistance in human KBVIN cells assessed as fold decrease in doxorubicin IC50 for cytotoxic activity at 10 uM after 72 hrs by SRB assay relative to control; outline: as §2
KBVIN [8] = experiment: Inhibition of P-gp-mediated multidrug-resistance in human KBVIN cells assessed as paclitaxel-induced cytotoxicity at 10 uM after 72 hrs by SRB assay; outline: as §2
KBVIN [9] = experiment: Inhibition of P-gp-mediated multidrug-resistance in human KBVIN cells assessed as vincristine-induced cytotoxicity at 10 uM after 72 hrs by SRB assay; outline: as §2
KBVIN [10] = experiment: Inhibition of P-gp-mediated multidrug-resistance in human KBVIN cells assessed as doxorubicin-induced cytotoxicity at 10 uM after 72 hrs by SRB assay; outline: as §2
[11] = (§3) Inhibition of P-gp-mediated multidrug-resistance in human KBVIN cells assessed as paclitaxel-induced cytotoxicity after 72 hrs by SRB assay
Outline: (§4)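 KBvin cells were cultured with 100 nM paclitaxel plus a range of compound concentrations. Growth was read by SRB, and the EC50 of reversal was derived. Verapamil was the comparator.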

KBVIN [12] = experiment: as §3; outline: as §4
[13] = target: T1, ATP-dependent translocase ABCB1 (Homo sapiens, UniProt P08183); experiment: Inhibition of P-gp over expressed in human multidrug-resistant KBVIN cells after 10 mins by calcein AM accumulation assay
Outline: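 KBvin cells at 5 × 10^3/well were pretreated with samples for 1 h, then given calcein-AM (1 μM final) for 10 min. Cells were washed with ice-cold PBS and lysed in 1% SDS/PBS. Calcein fluorescence read at Ex 494/Em 517 nm. Verapamil or CsA served as positive control.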

[14] = target: T1, ATP-dependent translocase ABCB1; experiment: Inhibition of P-gp over expressed in human multidrug-resistant KBVIN cells assessed as intracellular accumulation of doxorubicin at 10uM after 3 hrs by fluorescence microplate reader analysis relative to control
Outline: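 KBvin cells at 5 × 10^3/well were pretreated with compound for 1 h, then given doxorubicin (10 μM final) for 3 h. Cells were washed with ice-cold PBS and lysed in 1% SDS/PBS. Verapamil or CsA served as positive control.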

T1 sequence (P08183 whole entry): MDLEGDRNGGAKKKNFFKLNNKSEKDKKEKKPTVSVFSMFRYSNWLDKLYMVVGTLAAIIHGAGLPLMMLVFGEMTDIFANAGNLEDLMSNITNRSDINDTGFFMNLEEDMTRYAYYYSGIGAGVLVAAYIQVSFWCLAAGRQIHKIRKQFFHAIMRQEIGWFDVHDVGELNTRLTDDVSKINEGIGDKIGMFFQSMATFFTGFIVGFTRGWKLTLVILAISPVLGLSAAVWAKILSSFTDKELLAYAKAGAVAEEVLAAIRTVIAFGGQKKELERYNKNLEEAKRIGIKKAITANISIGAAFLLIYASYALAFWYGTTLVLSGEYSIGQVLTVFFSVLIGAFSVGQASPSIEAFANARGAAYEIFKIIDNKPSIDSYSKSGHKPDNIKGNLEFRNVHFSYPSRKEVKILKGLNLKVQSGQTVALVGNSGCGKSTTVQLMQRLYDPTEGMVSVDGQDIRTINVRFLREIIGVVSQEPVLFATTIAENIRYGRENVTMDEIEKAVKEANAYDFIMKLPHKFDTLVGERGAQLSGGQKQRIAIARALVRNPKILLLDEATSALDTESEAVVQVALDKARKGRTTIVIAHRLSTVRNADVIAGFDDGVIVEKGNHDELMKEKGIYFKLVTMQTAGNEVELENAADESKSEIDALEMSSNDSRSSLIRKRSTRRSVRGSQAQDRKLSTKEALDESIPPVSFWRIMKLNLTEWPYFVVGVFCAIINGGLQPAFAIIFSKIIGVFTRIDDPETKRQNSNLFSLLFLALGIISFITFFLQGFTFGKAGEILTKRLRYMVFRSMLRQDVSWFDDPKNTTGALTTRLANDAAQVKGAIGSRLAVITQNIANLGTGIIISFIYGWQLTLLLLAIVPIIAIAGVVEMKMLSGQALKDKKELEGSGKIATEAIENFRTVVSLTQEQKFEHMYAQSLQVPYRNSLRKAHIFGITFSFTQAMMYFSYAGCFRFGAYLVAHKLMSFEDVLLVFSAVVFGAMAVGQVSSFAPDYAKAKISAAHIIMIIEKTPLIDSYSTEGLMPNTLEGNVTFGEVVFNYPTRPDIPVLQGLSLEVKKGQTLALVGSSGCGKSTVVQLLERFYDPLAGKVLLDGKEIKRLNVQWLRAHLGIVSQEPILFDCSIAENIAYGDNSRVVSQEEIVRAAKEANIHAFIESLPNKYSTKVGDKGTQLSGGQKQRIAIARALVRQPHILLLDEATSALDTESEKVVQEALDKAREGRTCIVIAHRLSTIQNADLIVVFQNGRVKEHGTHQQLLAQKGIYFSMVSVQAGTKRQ

Row | IC50 (A549) [µM] | IC50 (DU-145) [µM] | IC50 (KB) [µM] | Structure (SMILES) | inhibition (KBVIN [2]) | IC50 [1] [µM] | other results
1 | – | – | – | CCCC(=O)OCc1c(Br)c(OC)c2c(c1-c1c(COC(=O)CCC)c(Br)c(OC)c3c1OCO3)OCO2 | inactive | – | Activity (A549): Toxic; Activity (DU-145): Toxic; Activity (KB): Toxic; Activity [1]: Toxic
2 | > 100 | > 100 | > 100 | COc1c(Br)c(CO)c(-c2c3c(c(OC)c(Br)c2C(=O)O)OCO3)c2c1OCO2 | inactive | > 100 | –
3 | > 100 | > 100 | > 100 | COc1cc(C(=O)OCc2cc(OC)c3c(c2-c2c(COC(=O)c4cc(OC)c(OC)c(OC)c4)cc(OC)c4c2OCO4)OCO3)cc(OC)c1OC | – | > 100 | inhibition (NIH3T3 [3]): Active; fold change (FC) (KBVIN [4]): 222; inhibition (NIH3T3 [5]): Active; fold change (FC) (KBVIN [6]): 566; fold change (FC) (KBVIN [7]): 23; Activity (KBVIN [8]): Active; Activity (KBVIN [9]): Active; Activity (KBVIN [10]): Active; EC50 [11]: 1870 nM; inhibition (KBVIN [12]): Dose-dependent effect; inhibition (INH) [13]: Dose-dependent effect; fold change (FC) [14]: 1.2
4 | > 100 | > 100 | > 100 | COc1cc(COC(=O)c2ccc([N+](=O)[O-])cc2)c(-c2c(COC(=O)c3ccc([N+](=O)[O-])cc3)cc(OC)c3c2OCO3)c2c1OCO2 | inactive | > 100 | –
5 | > 100 | > 100 | > 100 | CCCCCCCCCCCC(=O)OCc1cc(OC)c2c(c1-c1c(COC(=O)CCCCCCCCCCC)cc(OC)c3c1OCO3)OCO2 | inactive | > 100 | –
6 | > 100 | > 100 | > 100 | COC(=O)c1c(I)c(OC)c2c(c1-c1c3c(c(OC)c(I)c1C(=O)OC)OCO3)OCO2 | inactive | > 100 | –
7 | > 100 | > 100 | > 100 | COc1cc(CO)c(-c2c(CO)cc(OC)c3c2OCO3)c2c1OCO2 | inactive | > 100 | –
8 | – | – | – | COc1cc(COC(=O)c2ccc3ccccc3n2)c(-c2c(COC(=O)c3ccc4ccccc4n3)cc(OC)c3c2OCO3)c2c1OCO2 | Active | – | Activity (A549): Toxic; Activity (DU-145): Toxic; Activity (KB): Toxic; Activity [1]: Toxic
9 | > 100 | > 100 | > 100 | COc1c(Br)c(CO)c(-c2c(CO)c(Br)c(OC)c3c2OCO3)c2c1OCO2 | inactive | > 100 | –
10 | > 100 | > 100 | > 100 | COc1cc(COC(=O)c2ccc(C#N)cc2)c(-c2c(COC(=O)c3ccc(C#N)cc3)cc(OC)c3c2OCO3)c2c1OCO2 | inactive | > 100 | –
11 | > 100 | > 100 | > 100 | COC(=O)c1c(Br)c(OC)c2c(c1-c1c3c(c(OC)c(Br)c1C(=O)OC)OCO3)OCO2 | inactive | > 100 | –
12 | > 100 | > 100 | > 100 | COc1cc(COC(=O)c2ccc3c(c2)OCO3)c(-c2c(COC(=O)c3ccc4c(c3)OCO4)cc(OC)c3c2OCO3)c2c1OCO2 | inactive | > 100 | –
13 | > 100 | > 100 | > 100 | COc1cc(COC(=O)C(C)(C)C)c(-c2c(COC(=O)C(C)(C)C)cc(OC)c3c2OCO3)c2c1OCO2 | – | > 100 | inhibition (NIH3T3 [3]): Active; fold change (FC) (KBVIN [4]): 37; inhibition (NIH3T3 [5]): Active; fold change (FC) (KBVIN [6]): 349; fold change (FC) (KBVIN [7]): 46; Activity (KBVIN [8]): Active; Activity (KBVIN [9]): Active; Activity (KBVIN [10]): Active; EC50 [11]: 2810 nM; inhibition (KBVIN [12]): Dose-dependent effect; inhibition (INH) [13]: Dose-dependent effect; fold change (FC) [14]: 1.2
14 | > 100 | > 100 | > 100 | COc1cc(COC(C)=O)c(-c2c(COC(C)=O)cc(OC)c3c2OCO3)c2c1OCO2 | inactive | > 100 | –
15 | > 100 | > 100 | > 100 | COc1cc(COC(=O)CCC(=O)O)c(-c2c(COC(=O)CCC(=O)O)cc(OC)c3c2OCO3)c2c1OCO2 | inactive | > 100 | –
16 | – | – | – | COc1ccc(CCN(C)CCCC(C#N)(c2ccc(OC)c(OC)c2)C(C)C)cc1OC (centres undefined) | – | – | fold change (FC) (KBVIN [4]): 31; fold change (FC) (KBVIN [6]): 109; fold change (FC) (KBVIN [7]): 9; Activity (KBVIN [8]): Active; Activity (KBVIN [9]): Active; Activity (KBVIN [10]): Active; fold change (FC) [14]: 1.2

From ChEMBL document CHEMBL2086383, “Antitumor agents. 293. Nontoxic dimethyl-4,4'-dimethoxy-5,6,5',6'-dimethylenedioxybiphenyl-2,2'-dicarboxylate (DDB) analogues chemosensitize multidrug-resistant cancer cells to clinical anticancer drugs” (J Med Chem, 2012)
